For the test, the system named is SK-MEL-2. In words: Growth inhibition of SK-Mel2 melanoma cells after 48 hrs by MTT assay. To be noted: Homo sapiens, SK-MEL-2, 48 h. Type of test: functional, cell-based, Homo sapiens. In a few lines: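 Cells seeded at 200-400 per well in DMEM with 10% FBS and left to attach for 24 h. The next day, inhibitor in medium at 2× was added in an equal volume, and cells were incubated 48 h in a CO2 incubator. Reference plates were read at time of addition for T0 density. MTT staining was read as absorbance at 544 nm and compared with untreated control cells.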

Molecules are shown by their SMILES. Square brackets hold non-standard residues; d marks the D form. Peptide text beside a SMILES is read from it. * marks the point of attachment. Bpa = N[C@@H](Cc1ccc(C(=O)c2ccccc2)cc1)C(=O)O; Palmitoyl = CCCCCCCCCCCCCCCC(=O)*

Turning to `CCCCCCCCCCCCCCCC(=O)N[C@@H](CC(C)C)C(=O)N[C@H](C(=O)N[C@@H](Cc1ccc(O)cc1)C(=O)N[C@@H](C)C(=O)N[C@@H](Cc1c[nH]c2ccccc12)C(=O)N[C@@H](Cc1cnc[nH]1)C(=O)N[C@H](C(=O)N[C@@H](CO)C(=O)N[C@@H](Cc1ccccc1)C(=O)N[C@@H](CCCCN)C(=O)N[C@@H](C)C(=O)N[C@@H](CC(C)C)C(=O)NCC(=O)N[C@H](C(=O)N[C@H](C(=O)N[C@@H](Cc1ccc(O)cc1)C(=O)N[C@@H](CCC(N)=O)C(=O)N1CCC[C@H]1C(=O)O)[C@@H](C)O)[C@@H](C)O)[C@@H](C)O)[C@@H](C)O` (Palmitoyl-LTYAWHTSFKALGTTYQP-OH), the IC50 came to 300 nM.
Take `CCCCCCCCCCCCCCCC(=O)N[C@@H](CC(C)C)C(=O)N[C@H](C(=O)N[C@@H](Cc1ccc(O)cc1)C(=O)N[C@@H](C)C(=O)N[C@@H](Cc1c[nH]c2ccccc12)C(=O)N[C@@H](Cc1cnc[nH]1)C(=O)N[C@H](C(=O)N[C@@H](CO)C(=O)N[C@@H](Cc1ccccc1)C(=O)N[C@@H](CCCCN)C(=O)N[C@@H](C)C(=O)N[C@@H](CC(C)C)C(=O)NCC(=O)N[C@H](C(=O)N[C@H](C(=O)N[C@@H](Cc1ccc(O)cc1)C(=O)N[C@@H](CCC(N)=O)C(=O)N1CCC[C@H]1C(=O)N[C@@H](CC(C)C)C(=O)N[C@@H](CO)C(=O)NCC(=O)O)[C@@H](C)O)[C@@H](C)O)[C@@H](C)O)[C@@H](C)O` (Palmitoyl-LTYAWHTSFKALGTTYQPLSG-OH): the IC50 was 1400 nM.
Take `CCCCCCCCCCCCCCCC(=O)N[C@@H](CC(C)C)C(=O)N[C@H](C(=O)N[C@@H](Cc1ccc(O)cc1)C(=O)N[C@@H](C)C(=O)N[C@@H](Cc1c[nH]c2ccccc12)C(=O)N[C@@H](Cc1cnc[nH]1)C(=O)N[C@H](C(=O)N[C@@H](CO)C(=O)N[C@@H](Cc1ccccc1)C(=O)N[C@@H](CCCCN)C(=O)N[C@@H](C)C(=O)N[C@@H](CC(C)C)C(=O)NCC(=O)N[C@H](C(=O)N[C@H](C(=O)N[C@@H](Cc1ccc(O)cc1)C(=O)N[C@@H](CCC(N)=O)C(=O)N1CCC[C@H]1C(=O)N[C@@H](CC(C)C)C(=O)N[C@@H](CO)C(=O)NCC(=O)N[C@@H](CCCCN)C(=O)N[C@H](C(=O)N[C@@H](CO)C(=O)N[C@@H](Cc1ccc(O)cc1)C(=O)O)[C@@H](C)O)[C@@H](C)O)[C@@H](C)O)[C@@H](C)O)[C@@H](C)O` (Palmitoyl-LTYAWHTSFKALGTTYQPLSGKTSY-OH): the 50% inhibitory concentration (IC50) was 450 nM. Against the preceding compound, the IC50 is about 3.1-fold lower.
`CCCCCCCCCCCCCCCC(=O)NCCCC[C@H](NC(=O)[C@H](Cc1ccc(O)cc1)NC(=O)[C@H](CO)NC(=O)[C@@H](NC(=O)[C@H](CCCCN)NC(=O)CNC(=O)[C@H](CO)NC(=O)[C@H](CC(C)C)NC(=O)[C@@H]1CCCN1C(=O)[C@H](CCC(N)=O)NC(=O)[C@H](Cc1ccc(O)cc1)NC(=O)[C@@H](NC(=O)[C@@H](NC(=O)CNC(=O)[C@H](CC(C)C)NC(=O)[C@H](C)NC(=O)[C@H](CCCCN)NC(=O)[C@H](Cc1ccccc1)NC(=O)[C@H](CO)NC(=O)[C@@H](NC(=O)[C@H](Cc1cnc[nH]1)NC(=O)[C@H](Cc1c[nH]c2ccccc12)NC(=O)[C@H](C)NC(=O)[C@H](Cc1ccc(O)cc1)NC(=O)[C@@H](NC(=O)[C@H](CC(C)C)NC(=O)CCCCCCCCCCCCCCC)[C@@H](C)O)[C@@H](C)O)[C@@H](C)O)[C@@H](C)O)[C@@H](C)O)C(=O)O` (Palmitoyl-LTYAWHTSFKALGTTYQPLSGKTSYK(Palmitoyl)-OH) displayed a half-maximal inhibitory concentration (IC50) of 50 nM.
In the case of `CCCCCCCCCCCCCCCC(=O)N[C@@H](CC(C)C)C(=O)N[C@H](C(=O)N[C@@H](Cc1ccc(O)cc1)C(=O)N[C@@H](C)C(=O)N[C@@H](Cc1ccc(C(=O)c2ccccc2)cc1)C(=O)N[C@@H](Cc1cnc[nH]1)C(=O)N[C@H](C(=O)N[C@@H](CO)C(=O)N[C@@H](Cc1ccccc1)C(=O)N[C@@H](CCCCN)C(=O)N[C@@H](C)C(=O)N[C@@H](CC(C)C)C(=O)O)[C@@H](C)O)[C@@H](C)O` (Palmitoyl-LTYA[Bpa]HTSFKAL-OH) it was 100 nM.

For the origin of these results see ChEMBL document CHEMBL1148755, “Structural analogues of smoothened intracellular loops as potent inhibitors of Hedgehog pathway and cancer cell growth” (J Med Chem, 2007).
